Laboratory results reported in PubChem BioAssay.
Calls of active or inactive are those of the source.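 How the source made its calls, unless noted: active means current rise at least 3 SD above the untreated control mean in each of two repeat wells; inactive means the rest.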

target: Potassium voltage-gated channel subfamily KQT member 2 (Rattus norvegicus) (UniProt O88943); assay: KCNQ2 thallium flux enhancement – KCNQ2-CHO-K1 cells, selectivity assay for KCNQ1 potentiator project (AID 493009;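 active means mean duplicate potentiation above the buffer control mean plus 5 SD of buffer wells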;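 further: assay conditions were tuned for KCNQ1 rather than KCNQ2 modulators; signal is max minus min fluorescence divided by baseline after thallium stimulus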); conditions: FluxOR thallium flux fluorescence, at 10 µM; hits give high values, scaled: buffer 0, activator control 100
Sequence (O88943 whole entry, looked up): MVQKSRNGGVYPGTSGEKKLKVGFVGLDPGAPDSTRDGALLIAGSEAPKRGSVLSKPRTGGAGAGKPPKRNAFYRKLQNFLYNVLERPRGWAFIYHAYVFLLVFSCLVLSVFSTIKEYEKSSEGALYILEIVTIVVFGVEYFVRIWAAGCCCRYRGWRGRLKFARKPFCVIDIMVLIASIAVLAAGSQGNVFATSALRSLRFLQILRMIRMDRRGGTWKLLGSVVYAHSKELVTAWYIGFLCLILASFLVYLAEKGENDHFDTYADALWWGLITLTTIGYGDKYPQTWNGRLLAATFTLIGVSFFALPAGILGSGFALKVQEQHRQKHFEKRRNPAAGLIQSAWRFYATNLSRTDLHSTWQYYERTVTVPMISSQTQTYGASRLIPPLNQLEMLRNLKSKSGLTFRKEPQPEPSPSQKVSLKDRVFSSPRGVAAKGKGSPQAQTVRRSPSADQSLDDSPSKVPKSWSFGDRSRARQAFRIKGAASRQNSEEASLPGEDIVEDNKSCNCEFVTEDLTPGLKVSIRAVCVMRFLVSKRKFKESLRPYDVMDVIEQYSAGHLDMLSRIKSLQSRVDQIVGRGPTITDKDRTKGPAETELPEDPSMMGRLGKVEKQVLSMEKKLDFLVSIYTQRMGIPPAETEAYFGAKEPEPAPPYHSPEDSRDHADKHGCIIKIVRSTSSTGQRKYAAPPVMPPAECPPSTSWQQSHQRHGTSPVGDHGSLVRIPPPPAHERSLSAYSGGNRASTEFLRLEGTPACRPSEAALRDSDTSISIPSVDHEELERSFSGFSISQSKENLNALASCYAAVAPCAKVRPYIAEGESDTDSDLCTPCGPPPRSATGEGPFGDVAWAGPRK

Structure (SMILES)	outcome	potentiation
CN1C(=O)CC(N2CCN(CC(=O)N3CCCC3)CC2)C1=O (stereo unspecified)	inactive	–
CCN(CC)c1ccc(/C=N/Nc2nc3ccccc3[nH]2)c(O)c1	inactive	–
Oc1c(N=NC(=S)Nc2ccccc2F)c2ccccc2n1Cc1ccccc1F	–	169% (active)
COc1ccc(C2c3ccc4ccccc4c3Oc3ncn(CCN4CCOCC4)c(=N)c32)cc1 (stereo unspecified)	inactive	–
COc1ccc(-c2sc(C(=O)c3ccc(Cl)cc3Cl)cc2CC(=O)O)cc1	inactive	–
COCCn1c(SCC(=O)NCc2ccc3c(c2)OCO3)nnc1C(C)C	inactive	–
CCC(CC)c1nnc(NC(=O)c2cc(C(=O)OC)cc([N+](=O)[O-])c2)s1	–	419% (active)
Cc1ccccc1OC(=O)n1c(=S)oc2cc(Cl)ccc21	–	157% (active)
Cc1ccc(-n2cnnn2)c2cccnc12	inactive	–
CCOC(=O)c1c(NC(=S)NCc2ccccc2)sc2c1CCN(C(=O)OCC)C2	inactive	–
COCCOC(=O)N/C=C\c1nc2ccccc2c(=O)[nH]1	inactive	–
Cc1nn(-c2ccccc2)c(Cl)c1/C=N\NC(=O)c1cncc(Br)c1	inactive	–
CCN(CC)c1ccc(Nc2cc3n(c(=O)n2)CCc2cc(OC)c(OC)cc2-3)cc1	inactive	–
O=C(NC(=S)Nc1ccccc1N1CCCC1)c1ccccc1Br	–	202% (active)
O=C(NNc1nc2c(F)cc(F)cc2s1)c1ccccc1	inactive	–
O=C(CN1C(=O)COc2ccccc21)N(Cc1cccnc1)Cc1cccc(F)c1	inactive	–
CC(=O)c1cc2c(cc1NC(=O)CN1Cc3ccccc3C1=O)OCO2	inactive	–
CC(C)CCn1c(=O)c2ccccc2n2c(=S)[nH]nc12	inactive	–
CCN(CC)CC(O)Cn1c2ccccc2c2ccccc21 (stereo unspecified)	inactive	–
COc1ccc(C(=O)CSc2nnc(NC(=O)C3CC(=O)N(c4cccc(OC)c4)C3)s2)cc1 (stereo unspecified)	inactive	–
CCSc1nnc(NC(=O)C2C3C=CC(C3)C2C(=O)O)s1 (stereo unspecified)	inactive	–

target: Potassium voltage-gated channel subfamily KQT member 1 (Homo sapiens) (UniProt P51787); assay: KCNQ1 activators by electrophysiology – IonWorks patch clamp, KCNQ1-CHO cells, orthogonal assay for KCNQ1 potentiator project, confirmation (AID 493184); conditions: automated patch clamp current, at 10 µM; hits give high values;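 on current potentiation: percent change of the same well's current before compound addition so 0% = no change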
Sequence (P51787 whole entry, looked up): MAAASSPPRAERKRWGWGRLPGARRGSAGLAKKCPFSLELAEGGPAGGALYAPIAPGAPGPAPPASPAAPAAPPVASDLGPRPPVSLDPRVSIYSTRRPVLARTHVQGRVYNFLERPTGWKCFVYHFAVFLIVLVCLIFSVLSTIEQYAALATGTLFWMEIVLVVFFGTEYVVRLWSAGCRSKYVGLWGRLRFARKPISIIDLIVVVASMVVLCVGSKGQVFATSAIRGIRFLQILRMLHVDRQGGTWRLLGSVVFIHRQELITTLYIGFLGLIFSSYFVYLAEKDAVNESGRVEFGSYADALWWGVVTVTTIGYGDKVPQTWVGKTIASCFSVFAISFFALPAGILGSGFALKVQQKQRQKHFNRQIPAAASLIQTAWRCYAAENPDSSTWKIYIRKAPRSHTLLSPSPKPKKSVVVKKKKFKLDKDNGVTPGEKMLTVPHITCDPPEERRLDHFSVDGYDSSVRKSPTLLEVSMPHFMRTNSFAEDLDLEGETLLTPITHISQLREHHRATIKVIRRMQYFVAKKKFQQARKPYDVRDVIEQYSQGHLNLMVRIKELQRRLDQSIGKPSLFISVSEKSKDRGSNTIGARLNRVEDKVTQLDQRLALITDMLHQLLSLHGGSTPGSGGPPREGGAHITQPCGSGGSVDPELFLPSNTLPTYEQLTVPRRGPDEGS
In short: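 assay system = KCNQ1-expressing CHO cells | medium = external bath solution at pH 7.4 | probe or stimulus = 2,000 ms depolarization, -90 to +40 mV | compound dosing = 10 µM final, single point | measured by = automated voltage clamp, amphotericin B perforated patch | measure = percent current increase versus pre-compound level | replication = duplicates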

Structure (SMILES)	outcome	current potentiation
N#Cc1cn(CC(=O)NCC2CCCO2)c2ccccc12 (stereo unspecified)	inactive	–
CSc1nc(C)c2c(n1)N(c1ccc(C(C)C)cc1)CC2	inactive	–
Cc1cc(C(=O)N/N=C/C=C/c2ccc3c(c2)OCO3)n[nH]1	inactive	–
CC(C)(C)c1cc(C(=O)NNC(=O)c2ccc(Cl)cc2)no1	inactive	–
Cc1ccc(/C=C/C(=O)C2C(=O)c3ccccc3C2=O)cc1	inactive	–
COc1ccc(OCc2cc(C(=O)N(C)CC3CCCCO3)no2)c(Cl)c1 (stereo unspecified)	inactive	–
Oc1[nH]c2ccc(Br)cc2c1N=NC(=S)Nc1ccc(F)cc1	inactive	–
CC(C)CSC1=NSC2=NC(=O)/C(=C\c3ccccc3)C(=N)N12	inactive	–
Oc1c(Br)cc(Br)cc1/C=N/c1nc2c(s1)CCCC2	inactive	–
CC(C)C(NC(=O)Nc1ccccc1)C(=O)Nc1cccc(S(=O)(=O)N(C)C)c1 (stereo unspecified)	inactive	–
O=c1c2cc(Br)ccc2nc(-c2ccccc2)n1O	inactive	–
O=C(CSc1nc2ccccc2[nH]1)N/N=C/c1ccncc1	inactive	–
CCOC(=O)c1ccc(Nc2nc(N3CCOCC3)nc(N3CCOCC3)n2)cc1	inactive	–
CN(C)CCCC1(O)c2ccccc2C=Cc2ccccc21	inactive	–
O=C(Nc1cc([N+](=O)[O-])ccc1N1CCCC1)c1cccs1	inactive	–
Oc1oc(-c2cccc3ccccc23)nc1/C=N/c1nccs1	inactive	–
COn1c(SCc2ccc(C)cc2C)nc2ccccc2c1=O	inactive	–
Cc1ccc(OCC(=O)NC(=S)Nc2ccc(Br)cn2)cc1	inactive	–
Cc1ccccc1NC1=NC(=S)N(c2ccccc2)C12CCCCC2	inactive	–
CN1C(=O)CC(N2CCN(CC(=O)N3CCCC3)CC2)C1=O (stereo unspecified)	inactive	–

Structure (SMILES)	outcome	current potentiation
CCN(CC)c1ccc(/C=N/Nc2nc3ccccc3[nH]2)c(O)c1	inactive	–
Oc1c(N=NC(=S)Nc2ccccc2F)c2ccccc2n1Cc1ccccc1F	inactive	–
COc1ccc(C2c3ccc4ccccc4c3Oc3ncn(CCN4CCOCC4)c(=N)c32)cc1 (stereo unspecified)	inactive	–
COc1ccc(-c2sc(C(=O)c3ccc(Cl)cc3Cl)cc2CC(=O)O)cc1	–	33.9% (active)
COCCn1c(SCC(=O)NCc2ccc3c(c2)OCO3)nnc1C(C)C	inactive	–
CCC(CC)c1nnc(NC(=O)c2cc(C(=O)OC)cc([N+](=O)[O-])c2)s1	inactive	–
Cc1ccccc1OC(=O)n1c(=S)oc2cc(Cl)ccc21	inactive	–
Cc1ccc(-n2cnnn2)c2cccnc12	inactive	–
CCOC(=O)c1c(NC(=S)NCc2ccccc2)sc2c1CCN(C(=O)OCC)C2	inactive	–
COCCOC(=O)N/C=C\c1nc2ccccc2c(=O)[nH]1	inactive	–
Cc1nn(-c2ccccc2)c(Cl)c1/C=N\NC(=O)c1cncc(Br)c1	inactive	–
CCN(CC)c1ccc(Nc2cc3n(c(=O)n2)CCc2cc(OC)c(OC)cc2-3)cc1	inactive	–
O=C(NC(=S)Nc1ccccc1N1CCCC1)c1ccccc1Br	inactive	–
O=C(NNc1nc2c(F)cc(F)cc2s1)c1ccccc1	inactive	–
O=C(CN1C(=O)COc2ccccc21)N(Cc1cccnc1)Cc1cccc(F)c1	inactive	–
CC(=O)c1cc2c(cc1NC(=O)CN1Cc3ccccc3C1=O)OCO2	inactive	–
CC(C)CCn1c(=O)c2ccccc2n2c(=S)[nH]nc12	inactive	–
CCN(CC)CC(O)Cn1c2ccccc2c2ccccc21 (stereo unspecified)	inactive	–
COc1ccc(C(=O)CSc2nnc(NC(=O)C3CC(=O)N(c4cccc(OC)c4)C3)s2)cc1 (stereo unspecified)	inactive	–
CCSc1nnc(NC(=O)C2C3C=CC(C3)C2C(=O)O)s1 (stereo unspecified)	inactive	–
